Measurements as given in PubChem BioAssay.
The source made the active and inactive calls.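 How the source made its calls, unless noted: active means viability at or under a set limit in both replicates, limit being median viability minus 3 SD (cut at about 48% in these data, passing the limit was not always enough); inconclusive means at or under the limit in just one replicate; inactive means at or above the limit in both replicates.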

Legend:
[1] = Her2 expression decrease, cell viability multiplex – SKBR3 breast tumor cells, AlphaScreen, ATP viability, primary screen (AID 461;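 active means Her2 level under about 52% in both replicate screens, with viability over 70% of control, limit read from the data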;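 on Her2 level: lower value means less Her2 protein in the cells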;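 on viability: percent of carrier control wells set as 100% viability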); settings: SKBR3 Her2 protein level, 18-24 h, measured here: SKBR3 viability, ATP luminescence, at 10 µM
[2] = molecular target: Receptor tyrosine-protein kinase erbB-2 (Homo sapiens) (UniProt P04626); test: as above; settings: 18-24 h, at 10 µM, stronger effect = lower value
[3] = reduced viability of SK-BR-3 breast cancer cells – cell-based, 24 h, human, pilot screen (AID 572;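 active means viability at or below 10% of carrier control in both of two separate runs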;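 further: compound exposure lasted between 18 and 24 h rather than exactly 24 h; 100% = carrier-treated control wells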); settings: SK-BR-3 viability, CellTiter-Glo luminescence, at 10 µM, stronger effect = lower value
[4] = HUVEC growth inhibition – cell-based, human, primary screen (AID 575;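 active means viability at or below 30% in both replicate assays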;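 further: 100% = median of untreated cell wells with 0.1% DMSO on each plate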); settings: HUVEC proliferation, CellTiter-Glo luminescence, 72 h; at 10 µM; stronger effect = lower value
Procedure, shortened: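 Material: primary human umbilical vein endothelial cells / Schedule: 72 h exposure, 37 °C, 5% CO2, 30 min RT equilibration / Signal: ATP-based CellTiter-Glo luminescent read / Read-out basis: percent of median DMSO-control luminescence / Control set: 32 DMSO-only cell-control wells (high), 32 MePR drug-control wells (low) per plate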

[5] = H69AR cell proliferation blockers – human, duplicate replicates, primary screen (AID 580); settings: H69AR lung tumor cells viability, ATP luminescence, 72 h; at 10 µM; stronger effect = lower value;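 further: 100% = mean luminescence of untreated wells and 0% = no signal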
[6] = MRP1 drug-resistance reversers in H69AR cells – cell-based, doxorubicin co-treatment, pilot screen (AID 601;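 active means viability loss from added drug above about 55%, and viability with drug at most 40%, in both replicates, limit read from the data, passing the limit was not always enough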); settings: CellTiter-Glo, 72 h, at 10 µM; for differential viability (reversal): stronger effect = higher value
[7] = yeast transport mutant growth inhibition pilot in 384-well plates, post-Golgi transport modulator project (AID 636; in the data active means inhibition above about 31%); settings: absorbance 615 nm, about 18 h, stronger effect = higher value
[8] = growth suppression of yeast trafficking mutant, preliminary HTS, modulators of trafficking downstream of Golgi apparatus project, 1536-format plate, OD 615 nm (AID 637; in the data active means inhibition above about 30%); settings: yeast transport mutant growth, absorbance 615 nm, 18 h; stronger effect = higher value
[9] = H69AR cells + 2 uM doxorubicin, measured here: viability with 2 uM doxorubicin, stronger effect = lower value
[10] = H69AR cells, compound alone cytotoxicity

Chain of Receptor tyrosine-protein kinase erbB-2 (Homo sapiens) (P04626 whole entry, looked up): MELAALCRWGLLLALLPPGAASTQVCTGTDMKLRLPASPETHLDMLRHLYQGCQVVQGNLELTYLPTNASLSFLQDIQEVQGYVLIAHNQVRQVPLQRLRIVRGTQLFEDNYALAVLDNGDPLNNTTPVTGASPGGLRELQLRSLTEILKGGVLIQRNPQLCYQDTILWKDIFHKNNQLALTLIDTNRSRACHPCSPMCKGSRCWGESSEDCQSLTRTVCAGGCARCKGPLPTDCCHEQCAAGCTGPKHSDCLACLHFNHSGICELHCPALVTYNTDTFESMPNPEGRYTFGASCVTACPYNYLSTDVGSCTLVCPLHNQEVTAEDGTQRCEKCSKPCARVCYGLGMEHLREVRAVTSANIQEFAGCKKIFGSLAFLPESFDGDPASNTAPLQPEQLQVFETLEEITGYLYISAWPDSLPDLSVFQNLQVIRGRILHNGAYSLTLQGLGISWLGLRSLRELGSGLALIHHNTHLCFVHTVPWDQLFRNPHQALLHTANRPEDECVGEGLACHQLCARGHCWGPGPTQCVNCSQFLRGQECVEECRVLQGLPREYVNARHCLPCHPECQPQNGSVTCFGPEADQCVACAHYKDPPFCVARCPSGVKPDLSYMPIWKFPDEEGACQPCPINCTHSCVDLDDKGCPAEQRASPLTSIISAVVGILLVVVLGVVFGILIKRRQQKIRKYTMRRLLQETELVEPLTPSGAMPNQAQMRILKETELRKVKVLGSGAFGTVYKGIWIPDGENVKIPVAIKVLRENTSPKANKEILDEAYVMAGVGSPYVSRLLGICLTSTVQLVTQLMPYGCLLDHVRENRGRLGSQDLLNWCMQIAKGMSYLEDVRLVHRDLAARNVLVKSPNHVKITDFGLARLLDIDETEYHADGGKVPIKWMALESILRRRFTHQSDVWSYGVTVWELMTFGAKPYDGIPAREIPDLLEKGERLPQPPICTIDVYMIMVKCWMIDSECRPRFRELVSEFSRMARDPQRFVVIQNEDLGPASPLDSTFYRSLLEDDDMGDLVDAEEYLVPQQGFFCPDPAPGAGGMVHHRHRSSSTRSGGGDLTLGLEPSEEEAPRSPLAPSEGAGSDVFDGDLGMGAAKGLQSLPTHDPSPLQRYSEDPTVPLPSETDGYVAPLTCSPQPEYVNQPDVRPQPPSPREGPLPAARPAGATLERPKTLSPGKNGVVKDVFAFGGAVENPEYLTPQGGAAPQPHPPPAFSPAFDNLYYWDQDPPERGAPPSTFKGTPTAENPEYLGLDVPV

SMILES	viability [1]	Her2 level [2]	viability [3]	viability [4]	viability [5]	differential viability (reversal) ([6]; H69AR cells + 2 uM doxorubicin)	viability [6, 9]	viability [6, 10]	inhibition [7]	inhibition [8]
CCOc1ccccc1NC(=O)NC1CCN(CC(=O)Nc2ccc3c(c2)OCCO3)CC1	119%	97% (inactive)	119% (inactive)	73.9% (inactive)	86.8% (inactive)	-7.47% (inactive)	94.3%	86.8%	-0.39% (inactive)	7.54% (inactive)
COC(=O)c1c(NC(=O)CSc2nnc(-c3cccnc3)n2Cc2ccco2)sc(C)c1C	87%	77% (inactive)	87% (inactive)	71.5% (inactive)	83.7% (inactive)	9.16% (inactive)	74.5%	83.7%	-5.14% (inactive)	-6.03% (inactive)
Cc1ccc2nsnc2c1S(=O)(=O)N(Cc1cc2cccc(C)c2[nH]c1=O)CC1CCCO1 (stereo not given)	81.5%	89% (inactive)	81.5% (inactive)	82.3% (inactive)	21.4% (active)	0% (inactive)	21.4%	21.4%	-5.6% (inactive)	-0.66% (inactive)
Cc1ccc(CS(=O)(=O)CCC(=O)NCC2CCCO2)cc1 (stereo not given)	96.5%	106% (inactive)	96.5% (inactive)	116% (inactive)	93.3% (inactive)	2.6% (inactive)	90.7%	93.3%	-7.03% (inactive)	7.5% (inactive)
COc1ccc(S(=O)(=O)N2CCC(C(=O)c3ccc4c(c3)OCCO4)CC2)cc1	88.5%	108% (inactive)	88.5% (inactive)	61.7% (inactive)	91.5% (inactive)	7.49% (inactive)	84%	91.5%	-1.95% (inactive)	-8.69% (inactive)
Cc1cc(C)n2cc(CSc3nnnn3-c3ccc(Cl)cc3)nc2n1	89.5%	89% (inactive)	89.5% (inactive)	94.1% (inactive)	97.6% (inactive)	7.13% (inactive)	90.5%	97.6%	-1.73% (inactive)	0.65% (inactive)
CN(C)c1ccc(CNCCC2(O)CCOC(C)(C)C2)cc1 (stereo not given)	89%	86% (inactive)	89% (inactive)	95.3% (inactive)	102% (inactive)	7.18% (inactive)	95%	102%	-6.08% (inactive)	1.64% (inactive)
COc1cccc(-c2nc(CSCC(=O)N3CCc4ccccc43)c(C)o2)c1	82.5%	162% (inactive)	82.5% (inactive)	82.1% (inactive)	87.1% (inactive)	-10.1% (inactive)	97.1%	87.1%	2.63% (inactive)	-8.67% (inactive)
Cc1cc(=O)oc2cc(OCC(=O)OCc3nnc(-c4ccccc4)o3)ccc12	106%	92.5% (inactive)	106% (inactive)	84.1% (inactive)	94.9% (inactive)	3.04% (inactive)	91.9%	94.9%	-6.18% (inactive)	-0.16% (inactive)
COc1ccc(C2=Nn3c(nnc3-c3ccccc3)SC2)cc1OC	124%	101% (inactive)	124% (inactive)	78.1% (inactive)	81.7% (inactive)	2.4% (inactive)	79.3%	81.7%	-4.47% (inactive)	5.65% (inactive)
Nc1cc(CN2C(=O)c3ccccc3C2=O)cc(Cl)c1O	102%	91.5% (inactive)	102% (inactive)	75.1% (inactive)	108% (inactive)	29% (inactive)	79.2%	108%	-5.41% (inactive)	-1.64% (inactive)
O=C(C1CCN(S(=O)(=O)c2cccnc2)CC1)N1CCN(c2ccc(Cl)cc2)CC1	84%	81% (inactive)	84% (inactive)	70.2% (inactive)	89.7% (inactive)	18.8% (inactive)	70.9%	89.7%	-2.11% (inactive)	-4.44% (inactive)
CN(C)C(=O)N1CCCC(C(=O)NCc2ccccc2)C1 (stereo not given)	89%	92% (inactive)	89% (inactive)	102% (inactive)	87.8% (inactive)	-18.9% (inactive)	107%	87.8%	1.92% (inactive)	4.5% (inactive)
CC(C)(C)n1ncc2c(=O)n(CC(=O)NCc3ccco3)cnc21	91.5%	94% (inactive)	91.5% (inactive)	111% (inactive)	68.5% (inactive)	-12.3% (inactive)	80.8%	68.5%	-1.45% (inactive)	-10.5% (inactive)
COCCNC(=O)CSc1nc(-c2ccc(OC)c(OC)c2)cc(C(F)(F)F)n1	98.5%	94% (inactive)	98.5% (inactive)	101% (inactive)	89% (inactive)	-11.1% (inactive)	100%	89%	1.84% (inactive)	-2.3% (inactive)
